One assay deals with Platelet glycoprotein 4 (Rattus norvegicus, UniProt Q07969). In words: Displacement of photoactivatable [125I]-Tyr-Bpa-Ala-Hexarelin from CD36 in Sprague-Dawley rat cardiac membranes incubated for 60 mins by densitometry. It counts as cell membranes, Membrane.
Assay [1] deals with Growth hormone secretagogue receptor type 1 (Homo sapiens, UniProt Q92847). In words: Displacement of [125I]ghrelin expressed in LLC-PK1 cells incubated for 1 hr by gamma counting method. The format is cell-based. In a few lines: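 Membranes from LLC-PK1 cells transiently transfected with GHS-R1a (CaPO₄; harvested 24 h later; freeze/thaw lysis, 10000g), 10 μg protein/tube. Incubated with ¹²⁵I-ghrelin (40,000 cpm) and competitor 10⁻¹² to 10⁻⁵ M, 1 h at RT, in Tris/MgCl₂/EDTA/bacitracin buffer pH 7.3. Nonspecific binding set with 10⁻⁵ M competitor. Bound separated by filtration on PEI-soaked GF/C filters, gamma counted.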
(In general: In a radioligand displacement assay an active substance lowers the binding of a labelled ligand.)

Our source for the IC50 values is ChEMBL document CHEMBL2163252, “Azapeptide analogues of the growth hormone releasing peptide 6 as cluster of differentiation 36 receptor ligands with reduced affinity for the growth hormone secretagogue receptor 1a” (J Med Chem, 2012).

Starred links: 1 amine or outer side, 2 acyl side, 3 side chain; linkers in the order of their positions; H or OH if unused. Non-standard residues stand in square brackets, D forms with d. Residues, ends and D or L forms follow the SMILES beside them. dTrp(2-Me) = Cc1[nH]c2ccccc2c1C[C@@H](N)C(=O)O; azaTyr = O=C(N(Cc1ccc(O)cc1)N[*:1])[*:2]; azaPhe = O=C(N(Cc1ccccc1)N[*:1])[*:2]; X1 = O=C(N(CCc1ccccc1)N[*:1])[*:2]; azaLeu = CC(C)CN(N[*:1])C(=O)[*:2]; azaPro = O=C(N1CCCN1[*:1])[*:2]; Aib = CC(C)(N)C(=O)O; azaGly = NNC(=O)O

Sequence of Platelet glycoprotein 4 (Q07969 whole entry): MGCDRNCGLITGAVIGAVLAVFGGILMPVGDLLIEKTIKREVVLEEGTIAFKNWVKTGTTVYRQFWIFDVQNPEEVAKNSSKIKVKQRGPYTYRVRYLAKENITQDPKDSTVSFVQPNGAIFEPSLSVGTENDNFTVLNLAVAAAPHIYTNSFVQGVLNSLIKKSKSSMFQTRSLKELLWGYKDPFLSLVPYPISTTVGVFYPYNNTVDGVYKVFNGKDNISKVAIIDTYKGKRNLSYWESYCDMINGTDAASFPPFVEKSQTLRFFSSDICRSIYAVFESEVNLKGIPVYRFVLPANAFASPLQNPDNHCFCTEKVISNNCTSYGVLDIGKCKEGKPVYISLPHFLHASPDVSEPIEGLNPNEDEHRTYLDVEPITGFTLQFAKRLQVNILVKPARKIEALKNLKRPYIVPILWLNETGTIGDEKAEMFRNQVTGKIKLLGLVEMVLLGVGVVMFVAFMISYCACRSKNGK
Sequence of Growth hormone secretagogue receptor type 1 (Q92847 whole entry): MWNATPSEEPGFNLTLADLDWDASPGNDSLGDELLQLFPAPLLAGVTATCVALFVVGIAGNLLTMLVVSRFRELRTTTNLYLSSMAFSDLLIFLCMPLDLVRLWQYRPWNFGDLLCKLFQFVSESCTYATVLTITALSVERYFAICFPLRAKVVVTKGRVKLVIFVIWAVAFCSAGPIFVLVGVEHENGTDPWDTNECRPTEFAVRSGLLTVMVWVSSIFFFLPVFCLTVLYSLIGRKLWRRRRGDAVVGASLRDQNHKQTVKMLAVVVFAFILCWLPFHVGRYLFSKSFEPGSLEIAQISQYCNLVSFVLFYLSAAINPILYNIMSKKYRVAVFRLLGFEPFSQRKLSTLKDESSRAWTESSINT

In general, IC50 refers to the concentration at which inhibition is half-maximal. Read a low IC50 as inhibition by little substance. On to `CC(C)CN(NC(=O)[C@@H](Cc1c[nH]c2ccccc12)NC(=O)[C@@H](N)Cc1cnc[nH]1)C(=O)N[C@@H](Cc1c[nH]c2ccccc12)C(N)=O`, for which the IC50 at Platelet glycoprotein 4 is > 10 µM; in assay [1] it was 85.6 µM.
Take `NCCCC[C@H](NC(=O)[C@@H](Cc1ccccc1)NC(=O)[C@H](Cc1c[nH]c2ccccc12)NC(=O)N1CCCN1C(=O)[C@@H](Cc1c[nH]c2ccccc12)NC(=O)[C@@H](N)Cc1cnc[nH]1)C(N)=O` (H-H[dW][azaPro]W[dF]K-NH2): the values for the IC50 (at Platelet glycoprotein 4; in assay [1]) were 9.81 µM and > 10 µM, respectively.
For `C[C@H](NC(=O)[C@@H](Cc1c[nH]c2ccccc12)NC(=O)[C@@H](N)Cc1cnc[nH]1)C(=O)NN(CCc1ccccc1)C(=O)N[C@H](Cc1ccccc1)C(=O)N[C@@H](CCCCN)C(N)=O` (H-H[dW]A[X1][dF]K-NH2), the IC50 at Platelet glycoprotein 4 is > 10 µM.
`CC(C)CN(NC(=O)[C@@H](C)NC(=O)[C@@H](N)Cc1cnc[nH]1)C(=O)N[C@@H](Cc1c[nH]c2ccccc12)C(=O)N[C@H](Cc1ccccc1)C(=O)N[C@@H](CCCCN)C(N)=O` (H-H[dA][azaLeu]W[dF]K-NH2): the IC50 (on Platelet glycoprotein 4; in assay [1]) was > 10 µM each time.
In the case of `CC(C)CN(NC(=O)[C@@H](Cc1c[nH]c2ccccc12)NC(=O)[C@@H](N)Cc1cnc[nH]1)C(=O)N[C@@H](C)C(=O)N[C@H](Cc1ccccc1)C(=O)N[C@@H](CCCCN)C(N)=O` (H-H[dW][azaLeu]A[dF]K-NH2), the IC50 at Platelet glycoprotein 4 is 25.9 µM; in assay [1], > 10 µM.
In the case of `C[C@H](NC(=O)[C@@H](Cc1ccccc1)NC(=O)[C@H](Cc1c[nH]c2ccccc12)NC(=O)[C@H](C)NC(=O)N(Cc1ccccc1)NC(=O)[C@@H](N)Cc1cnc[nH]1)C(N)=O` (H-H[azaPhe]AW[dF]A-NH2), on Platelet glycoprotein 4, the IC50 was > 10 µM.
For `C[C@@H](NC(=O)[C@H](Cc1c[nH]c2ccccc12)NC(=O)NNC(=O)[C@@H](Cc1c[nH]c2ccccc12)NC(=O)[C@@H](N)Cc1cnc[nH]1)C(=O)N[C@@H](CCCCN)C(N)=O` (H-H[dW][azaGly]W[dA]K-NH2), the IC50 (on Platelet glycoprotein 4; in assay [1]) was > 10 µM in each case.
In the case of `C[C@H](NC(=O)N(Cc1ccc(O)cc1)NC(=O)[C@@H](N)Cc1cnc[nH]1)C(=O)N[C@@H](Cc1c[nH]c2ccccc12)C(=O)N[C@H](C)C(=O)N[C@@H](CCCCN)C(N)=O` (H-H[azaTyr]AW[dA]K-NH2), the IC50 (at Platelet glycoprotein 4; in assay [1]) was > 10 µM in each case.
For `CC(C)CN(NC(=O)[C@@H](Cc1c[nH]c2ccccc12)NC(=O)[C@@H](N)Cc1cnc[nH]1)C(=O)N[C@@H](Cc1c[nH]c2ccccc12)C(=O)N[C@H](Cc1ccccc1)C(N)=O`, the figures for the IC50 (at Platelet glycoprotein 4; in assay [1]) were 9.01 µM and 4.55 µM, respectively.
Molecule `C[C@H](NC(=O)[C@@H](Cc1c[nH]c2ccccc12)NC(=O)[C@@H](N)Cc1c[nH]cn1)C(=O)N[C@@H](Cc1c[nH]c2ccccc12)C(=O)N[C@H](Cc1ccccc1)C(=O)N[C@@H](CCCCN)C(N)=O` (H-H[dW]AW[dF]K-NH2) returned an IC50 at Platelet glycoprotein 4 of 1.82 µM.
As to `C[C@H](NC(=O)[C@@H](Cc1ccccc1)NC(=O)[C@H](Cc1c[nH]c2ccccc12)NC(=O)[C@H](C)NC(=O)N(Cc1ccc(O)cc1)NC(=O)[C@@H](N)Cc1cnc[nH]1)C(N)=O` (H-H[azaTyr]AW[dF]A-NH2), the IC50 (on Platelet glycoprotein 4; in assay [1]) was > 10 µM throughout.
Consider `CC(C)CN(NC(=O)[C@@H](Cc1c[nH]c2ccccc12)NC(=O)[C@H](C)N)C(=O)N[C@@H](Cc1c[nH]c2ccccc12)C(=O)N[C@H](Cc1ccccc1)C(=O)N[C@@H](CCCCN)C(N)=O`, for which the IC50 at Platelet glycoprotein 4 is 6.66 µM.
In the case of `C[C@H](NC(=O)[C@@H](Cc1ccccc1)NC(=O)N(Cc1ccccc1)NC(=O)[C@H](C)NC(=O)[C@@H](Cc1c[nH]c2ccccc12)NC(=O)[C@@H](N)Cc1cnc[nH]1)C(N)=O` (H-H[dW]A[azaPhe][dF]A-NH2), the IC50 (at Platelet glycoprotein 4; in assay [1]) was > 10 µM each time.
Turning to `CC(C)CN(NC(=O)[C@@H](Cc1c[nH]c2ccccc12)NC(=O)[C@@H](N)Cc1cnc[nH]1)C(=O)N[C@@H](Cc1c[nH]c2ccccc12)C(=O)N[C@H](C)C(=O)N[C@@H](CCCCN)C(N)=O` (H-H[dW][azaLeu]W[dA]K-NH2), the figures for the IC50 (at Platelet glycoprotein 4; in assay [1]) were 9.48 µM and > 10 µM, respectively.
As to `C[C@H](NC(=O)[C@@H](Cc1ccccc1)NC(=O)[C@H](Cc1c[nH]c2ccccc12)NC(=O)NNC(=O)[C@@H](Cc1c[nH]c2ccccc12)NC(=O)[C@@H](N)Cc1cnc[nH]1)C(N)=O` (H-H[dW][azaGly]W[dF]A-NH2), on Platelet glycoprotein 4, the IC50 is > 10 µM.
Regarding `C[C@H](NC(=O)N(Cc1ccccc1)NC(=O)C(N)Cc1cnc[nH]1)C(=O)N[C@@H](Cc1c[nH]c2ccccc12)C(=O)N[C@H](Cc1ccccc1)C(=O)N[C@@H](CCCCN)C(N)=O` (some centres undefined), the IC50 is 72.4 µM at Platelet glycoprotein 4 and 16.1 µM in assay [1].
For `C[C@H](NC(=O)N(Cc1ccccc1)NC(=O)[C@@H](N)Cc1cnc[nH]1)C(=O)N[C@@H](Cc1c[nH]c2ccccc12)C(=O)N[C@H](C)C(=O)N[C@@H](CCCCN)C(N)=O` (H-H[azaPhe]AW[dA]K-NH2), in that order: > 10 µM and > 10 µM.
Regarding `Cc1[nH]c2ccccc2c1C[C@@H](NC(=O)[C@@H](Cc1c(C)[nH]c2ccccc12)NC(=O)C(C)(C)N)C(N)=O` (H-[Aib]-[dTrp(2-Me)]-[dTrp(2-Me)]-NH2), the figures for the IC50 (on Platelet glycoprotein 4; in assay [1]) were > 10 µM and 0.0629 µM, respectively.
Take `C[C@H](NC(=O)[C@H](C)NC(=O)N(Cc1ccccc1)NC(=O)C(N)Cc1cnc[nH]1)C(=O)N[C@H](Cc1ccccc1)C(=O)N[C@@H](CCCCN)C(N)=O` (some centres undefined): the IC50 (on Platelet glycoprotein 4; in assay [1]) was > 10 µM each time.
`C[C@H](NC(=O)[C@@H](Cc1c[nH]c2ccccc12)NC(=O)[C@@H](N)Cc1cnc[nH]1)C(=O)N1CCCN1C(=O)N[C@H](Cc1ccccc1)C(=O)N[C@@H](CCCCN)C(N)=O` (H-H[dW]A[azaPro][dF]K-NH2): the IC50 (on Platelet glycoprotein 4; in assay [1]) was > 10 µM each time.
With `C[C@H](NC(=O)[C@@H](C)NC(=O)[C@@H](N)Cc1cnc[nH]1)C(=O)NN(Cc1ccccc1)C(=O)N[C@H](Cc1ccccc1)C(=O)N[C@@H](CCCCN)C(N)=O` (H-H[dA]A[azaPhe][dF]K-NH2), the IC50 (on Platelet glycoprotein 4; in assay [1]) was > 10 µM each time.
For `C[C@@H](NC(=O)[C@@H](N)Cc1cnc[nH]1)C(=O)NNC(=O)N[C@@H](Cc1c[nH]c2ccccc12)C(=O)N[C@H](Cc1ccccc1)C(=O)N[C@@H](CCCCN)C(N)=O` (H-H[dA][azaGly]W[dF]K-NH2), the IC50 (on Platelet glycoprotein 4; in assay [1]) was > 10 µM each time.
With `CCC(=O)N[C@H](Cc1c[nH]c2ccccc12)C(=O)NN(CC(C)C)C(=O)N[C@@H](Cc1c[nH]c2ccccc12)C(=O)N[C@H](Cc1ccccc1)C(=O)N[C@@H](CCCCN)C(N)=O`, the IC50 at Platelet glycoprotein 4 is > 10 µM; in assay [1], 3.86 µM.
Take `C[C@H](NC(=O)[C@@H](Cc1c[nH]c2ccccc12)NC(=O)[C@@H](N)Cc1cnc[nH]1)C(=O)N[C@@H](Cc1c[nH]c2ccccc12)C(=O)N1CCCN1C(=O)N[C@@H](CCCCN)C(N)=O` (H-H[dW]AW[azaPro]K-NH2): the IC50 (on Platelet glycoprotein 4; in assay [1]) was > 10 µM in each case.
As to `C[C@H](NC(=O)N1CCCN1C(=O)[C@@H](N)Cc1cnc[nH]1)C(=O)N[C@@H](Cc1c[nH]c2ccccc12)C(=O)N[C@H](Cc1ccccc1)C(=O)N[C@@H](CCCCN)C(N)=O`, the IC50 (on Platelet glycoprotein 4; in assay [1]) was > 10 µM each time.
For the molecule `CC(C)CN(NC(=O)[C@@H](Cc1c[nH]c2ccccc12)NC(=O)[C@@H]1CCCN1)C(=O)N[C@@H](Cc1c[nH]c2ccccc12)C(=O)N[C@H](Cc1ccccc1)C(=O)N[C@@H](CCCCN)C(N)=O`, the results for the IC50 (on Platelet glycoprotein 4; in assay [1]) were 7.97 µM and 1.17 µM, respectively.
As to `CC(C)CN(NC(=O)[C@@H](Cc1c[nH]c2ccccc12)NC(=O)CN)C(=O)N[C@@H](Cc1c[nH]c2ccccc12)C(=O)N[C@H](Cc1ccccc1)C(=O)N[C@@H](CCCCN)C(N)=O`, the IC50 amounted to 10.5 µM at Platelet glycoprotein 4 and 5.41 µM in assay [1].
For the molecule `C[C@H](NC(=O)N(Cc1cccc2ccccc12)NC(=O)C(N)Cc1cnc[nH]1)C(=O)N[C@@H](Cc1c[nH]c2ccccc12)C(=O)N[C@H](Cc1ccccc1)C(=O)N[C@@H](CCCCN)C(N)=O` (some centres undefined), at Platelet glycoprotein 4, the IC50 is > 10 µM.
Take `NCCCC[C@H](NC(=O)[C@@H](Cc1ccccc1)NC(=O)[C@@H]1CCCN1C(=O)NNC(=O)[C@@H](Cc1c[nH]c2ccccc12)NC(=O)[C@@H](N)Cc1cnc[nH]1)C(N)=O`: the IC50 (on Platelet glycoprotein 4; in assay [1]) was > 10 µM in each case.
On to `CC(C)CN(NC(=O)[C@H](C)NC(=O)[C@@H](Cc1c[nH]c2ccccc12)NC(=O)[C@@H](N)Cc1cnc[nH]1)C(=O)N[C@H](Cc1ccccc1)C(=O)N[C@@H](CCCCN)C(N)=O` (H-H[dW]A[azaLeu][dF]K-NH2), for which the IC50 at Platelet glycoprotein 4 is > 10 µM.
With `C[C@H](NC(=O)[C@@H](Cc1c[nH]c2ccccc12)NC(=O)[C@@H](N)Cc1cnc[nH]1)C(=O)NN(Cc1ccccc1)C(=O)N[C@H](C)C(=O)N[C@@H](CCCCN)C(N)=O` (H-H[dW]A[azaPhe][dA]K-NH2), the IC50 (at Platelet glycoprotein 4; in assay [1]) was > 10 µM throughout.
For the molecule `C[C@H](NC(=O)NNC(=O)[C@@H](Cc1c[nH]c2ccccc12)NC(=O)[C@@H](N)Cc1cnc[nH]1)C(=O)N[C@H](Cc1ccccc1)C(=O)N[C@@H](CCCCN)C(N)=O` (H-H[dW][azaGly]A[dF]K-NH2), the half-inhibitory concentration (IC50) (on Platelet glycoprotein 4; in assay [1]) was > 10 µM each time.
Regarding `Cc1[nH]c2ccccc2c1C[C@@H](NC(=O)[C@@H](N)Cc1cnc[nH]1)C(=O)N[C@@H](C)C(=O)N[C@@H](Cc1c[nH]c2ccccc12)C(=O)N[C@H](Cc1ccccc1)C(=O)N[C@@H](CCCCN)C(N)=O` [EXAMORELIN] (H-H[dTrp(2-Me)]AW[dF]K-NH2), the IC50 in assay [1] was determined as 0.0159 µM.
For `CC(C)CN(NC(=O)[C@@H](Cc1c[nH]c2ccccc12)NC(=O)[C@@H](C)N)C(=O)N[C@@H](Cc1c[nH]c2ccccc12)C(=O)N[C@H](Cc1ccccc1)C(=O)N[C@@H](CCCCN)C(N)=O`, the IC50 at Platelet glycoprotein 4 turned out to be 13.3 µM. This lies in the double-digit micromolar range.
